This note sets out measurements from ChEMBL document CHEMBL3046748, “Antifeedant effects of the limonoids from Entandrophragma candolei (Meliaceae) on the gram pod borer, Helicoverpa armigera (Lepidoptera: Noctuidae)” (J Agric Food Chem, 2003).

Converted amounts (≈) assume the structure as drawn. The source made the active and inactive calls. The calls are words filed in the database; no cut-off is given here. Bounds are passed on as bounds.

Test [1] relates to Helicoverpa armigera. Description: Antifeedant activity against Helicoverpa armigera fed on compound-treated artificial diet assessed as growth inhibition at 50 to 100 ppm after 3 days relative to control. The class given is functional.
Test [2] concerns Helicoverpa armigera. Description: Antifeedant activity against third-instar larva of Helicoverpa armigera assessed as growth inhibition after 7 days by dietary assay. The class given is functional, organism-based.
Test [3] has as its system Helicoverpa armigera. The test is described as follows: Antifeedant activity against neonate larva of Helicoverpa armigera assessed as growth inhibition after 7 days by dietary assay. The class given is functional, organism-based. Conditions: for EC95: Helicoverpa armigera, feed or water, 168 h. Summed up: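 Two 24-h-old neonates were placed per cup on 1 g fresh-weight treated artificial diet. Cups were held in a tray lined with moist filter paper at 27±2 °C under 16:8 LD. Growth was taken from larval weight after 7 d as % of control, with mortality recorded. Forty larvae were used per concentration. EC50 was obtained by regression analysis.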

Test [4] concerns Helicoverpa armigera. Description: Antifeedant activity against Helicoverpa armigera fed on compound-treated artificial diet assessed as inhibition of consumption at 100 ppm after 3 days relative to control. Format: functional. Conditions: 72 h.
Test [5] relates to Helicoverpa armigera. Description: Antifeedant activity against fourth-instar larva of Helicoverpa armigera assessed as relative growth rate ratio per unit weight per day at 10 ppm applied topically measured after 3 days (reference value: 0.8 +/- 0.03). Format: functional.
For test [6], the system named is Helicoverpa armigera. Description: Antifeedant activity against fourth-instar larva of Helicoverpa armigera assessed as efficiency of conversion of ingested food at 5 ppm applied topically measured after 3 days (reference value: 20.3 +/- 2.7%). The class given is functional, Instar larval stage.
Test [7] has as its system Helicoverpa armigera. The test is described as follows: Antifeedant activity against fourth-instar larva of Helicoverpa armigera fed on compound treated artificial diet assessed as relative growth rate ratio per unit weight per day at 50 ppm after 3 days (reference value: 0.8 +/- 0.03). The class given is functional.
For test [8], the system named is Helicoverpa armigera. The test is described as follows: Antifeedant activity against fourth-instar larva of Helicoverpa armigera fed on compound treated artificial diet assessed as relative growth rate ratio per unit weight per day at 100 ppm after 3 days (reference value: 0.8 +/- 0.03). The class given is functional.
Test [9] has as its system Helicoverpa armigera. Description: Antifeedant activity against fourth-instar larva of Helicoverpa armigera assessed as relative consumption rate ratio per unit weight per day at 10 ppm applied topically measured after 3 days (reference value: 3.85 +/- 0.9). Format: functional.
Test [10] deals with Helicoverpa armigera. The test is described as follows: Antifeedant activity against third-instar larva of Helicoverpa armigera assessed as decrease in weight gain at 2 to 10 ug/larva applied topically measured after 7 days relative to control. The class given is functional, organism-based. A digest of the protocol: (§1)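 Larvae were dosed topically at 2-10 µg/larva in 0.5 µL acetone on the dorsal terga, with acetone-only controls. They were then fed untreated artificial diet, and diet consumption and weight gain were compared with controls over 7 d.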

The test system of test [11] is Helicoverpa armigera. The test is described as follows: Antifeedant activity against third-instar larva of Helicoverpa armigera assessed as decrease in food consumption at 2 to 10 ug/larva applied topically measured after 7 days relative to control. The class given is functional, organism-based. A digest of the protocol:
as §1

Test [12] has as its system Helicoverpa armigera. Description: Antifeedant activity against fourth-instar larva of Helicoverpa armigera fed on compound treated artificial diet assessed as efficiency of conversion of ingested food at 100 ppm after 3 days (reference value: 20.3 +/- 2.7%). The class given is functional, Instar larval stage.
The test system of test [13] is Helicoverpa armigera. Description: Antifeedant activity against pre-starved third-instar larva of Helicoverpa armigera after 6 hr by choice feeding assay. Format: functional. Summed up:
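H. armigera from lab culture on artificial diet, 27±1 °C, 16:8 LD. Single 2–10-h-old third instar, starved 4 h, in 9-cm Petri dish. Two preweighed diet cubes with compound (25–100 ppm) alternated with two control cubes. Consumption per cube measured after 6 h. 10 replicates per concentration. Deterrence index = (C − T)/(C + T) × 100.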

For test [14], the system named is Helicoverpa armigera. The test is described as follows: Antifeedant activity against fourth-instar larva of Helicoverpa armigera fed on compound treated artificial diet assessed as efficiency of conversion of ingested food at 50 ppm after 3 days (reference value: 20.3 +/- 2.7%). Format: functional, Instar larval stage.
For test [15], the system named is Helicoverpa armigera. The test is described as follows: Antifeedant activity against fourth-instar larva of Helicoverpa armigera fed on compound treated artificial diet assessed as relative consumption rate ratio per unit weight per day at 100 ppm after 3 days (reference value: 3.85 +/- 0.9). Format: functional.
Test [16] relates to Helicoverpa armigera. Description: Antifeedant activity against fourth-instar larva of Helicoverpa armigera fed on compound treated artificial diet assessed as relative consumption rate ratio per unit weight per day at 50 ppm after 3 days (reference value: 3.85 +/- 0.9). The class given is functional.
In test [17] the test system is Helicoverpa armigera. The test is described as follows: Antifeedant activity against pre-starved third-instar larva of Helicoverpa armigera assessed as decrease in feeding after 6 hr by choice feeding assay relative to control. Format: functional, organism-based. Summed up: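 Diet choice test in 9-cm Petri dishes: two preweighed cubes of diet with compound (25-100 ppm) alternated with two control cubes. A single 2- to 10-h-old third instar, pre-starved 4 h, was placed centrally. Consumption of each cube was weighed after 6 h, with 10 replicates per concentration. Deterrence index = (C − T)/(C + T) × 100.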

In test [18] the test system is Helicoverpa armigera. The test is described as follows: Antifeedant activity against fourth-instar larva of Helicoverpa armigera assessed as relative growth rate ratio per unit weight per day at 5 ppm applied topically measured after 3 days (reference value: 0.8 +/- 0.03). The class given is functional.
Test [19] has as its system Helicoverpa armigera. The test is described as follows: Antifeedant activity against fourth-instar larva of Helicoverpa armigera assessed as efficiency of conversion of ingested food at 10 ppm applied topically measured after 3 days (reference value: 20.3 +/- 2.7%). Format: functional, Instar larval stage.
For test [20], the system named is Helicoverpa armigera. The test is described as follows: Antifeedant activity against fourth-instar larva of Helicoverpa armigera assessed as relative consumption rate ratio per unit weight per day at 5 ppm applied topically measured after 3 days (reference value: 3.85 +/- 0.9). The class given is functional.
The subject of test [21] is Helicoverpa armigera. The test is described as follows: Antifeedant activity against neonate larva of Helicoverpa armigera assessed as decrease in consumption of diet after 7 days by dietary assay. Format: functional.

Regarding `C/C=C(\C)C(=O)O[C@H]1C[C@@H](OC(C)=O)[C@@]2(C(=O)OC)CO[C@H]3[C@@H](O)[C@@](C)([C@]45O[C@@]4(C)[C@@H]4C[C@H]5O[C@@H]5OC=C[C@@]54O)[C@H]4[C@]1(CO[C@]4(O)C(=O)OC)[C@@H]32` [AZADIRACHTIN A], the growth inhibition (GI) in the test on Helicoverpa armigera [1] is at most 75%. Besides, the EC50 came out at 0.4 ppm in the test on Helicoverpa armigera [2] and 0.26 ppm in the test on Helicoverpa armigera [3]. Besides, the EC95 in the test on Helicoverpa armigera [3] was 1.46 mg/L (≈ 2.03 µM). Besides, the inhibition at 100 ppm with Helicoverpa armigera [4] was at most 76%.
Regarding `C=C1[C@@H]([C@@]2(C)[C@@H](OC(C)=O)CC(=O)O[C@](C)(COC(C)=O)[C@@H]2C(=O)OC)[C@@H](OC=O)[C@H](OC(=O)[C@H](O)[C@H](C)CC)[C@@]2(C)[C@H](c3ccoc3)CC(=O)[C@]12O` [PRIEURIANIN], the Ratio in the test on Helicoverpa armigera [5] came out at 0.82; with Helicoverpa armigera [7], 0.41; in the test on Helicoverpa armigera [8] it was 0.32; in the test with Helicoverpa armigera [9], 3.79; in the test on Helicoverpa armigera [15] it was 1.63; with Helicoverpa armigera [16], 2.04. The Ratio amounted to 0.83 in the test with Helicoverpa armigera [18] and 3.74 in the test with Helicoverpa armigera [20]. Further, the Activity is 22.1% with Helicoverpa armigera [6], 19.8% in the test with Helicoverpa armigera [12], 20% in the test with Helicoverpa armigera [14] and 21.6% with Helicoverpa armigera [19]. In addition, the outcome in the test on Helicoverpa armigera [10] and with Helicoverpa armigera [11] was inactive. The compound also returned a DI50 in the test with Helicoverpa armigera [13] of 91.4 ppm. Also, the “growth inhibition (GI)” value with Helicoverpa armigera [1] is listed as 60%. Besides, the EC50 is reported as 92.2 ppm with Helicoverpa armigera [2] and 18.8 ppm with Helicoverpa armigera [3]. Besides, the EC95 in the test with Helicoverpa armigera [3] came out at 169 mg/L (≈ 226 µM). Besides, in the test on Helicoverpa armigera [17], the result was Active. Moreover, in the test on Helicoverpa armigera [4], the inhibition at 100 ppm was determined as 57.7%.
For `C=C1[C@@H]([C@@]2(C)[C@@H](OC(C)=O)CC(=O)O[C@](C)(COC(C)=O)[C@@H]2CC(=O)OC)[C@@H](OC=O)[C@H](OC(=O)[C@H](OC(C)=O)[C@H](C)CC)[C@]2(C)[C@@H](c3ccoc3)C[C@H]3O[C@]132`, the Ratio came to 0.8 with Helicoverpa armigera [5]; 0.35 with Helicoverpa armigera [7]; 0.2 in the test on Helicoverpa armigera [8]; 3.78 in the test with Helicoverpa armigera [9]; 1.08 in the test on Helicoverpa armigera [15]; 1.74 in the test on Helicoverpa armigera [16]. In addition, the Ratio with Helicoverpa armigera [18] worked out at 0.85; with Helicoverpa armigera [20], 3.74. Besides, the Activity with Helicoverpa armigera [6] was 22.1%; in the test on Helicoverpa armigera [12], 19%; in the test with Helicoverpa armigera [14], 20.1%; in the test with Helicoverpa armigera [21], “Dose-dependent effect”; in the test on Helicoverpa armigera [21] (record 2) it was 50.2%; in the test on Helicoverpa armigera [19], 21.3%. Moreover, the outcome with Helicoverpa armigera [10] and with Helicoverpa armigera [11] was inactive. Besides, the DI50 in the test on Helicoverpa armigera [13] is listed as 48.3 ppm. Also, the “growth inhibition (GI)” value in the test on Helicoverpa armigera [1] worked out at 60%. For the same compound, the figures for the EC50 in the test with Helicoverpa armigera [2] and in the test with Helicoverpa armigera [3] were 45.7 ppm and 2.6 ppm, respectively. For the same compound, in the test on Helicoverpa armigera [3], the concentration for an effect of 95% (EC95) is 30.8 mg/L (≈ 39 µM). The outcome in the test on Helicoverpa armigera [17] was Active. Further, the inhibition at 100 ppm in the test with Helicoverpa armigera [4] worked out at 72.8%.
As for `C=C1[C@@H]([C@@]2(C)[C@@H](OC(C)=O)CC(=O)O[C@](C)(COC(C)=O)[C@@H]2CC(=O)OC)[C@@H](OC=O)[C@H](OC(=O)[C@H](O)[C@H](C)CC)[C@]2(C)[C@@H](c3ccoc3)C[C@H]3O[C@]132`, the Ratio was determined as 0.87 in the test on Helicoverpa armigera [5]; 0.36 with Helicoverpa armigera [7]; 0.28 with Helicoverpa armigera [8]; 3.36 with Helicoverpa armigera [9]; 1.06 with Helicoverpa armigera [15]; 1.38 in the test on Helicoverpa armigera [16]. In addition, the Ratio stood at 0.88 with Helicoverpa armigera [18] and 3.48 in the test with Helicoverpa armigera [20]. Further, the Activity is 25.2% with Helicoverpa armigera [6]; 26.4% in the test on Helicoverpa armigera [12]; 26.2% in the test with Helicoverpa armigera [14]; “Dose-dependent effect” in the test with Helicoverpa armigera [21]; 50.2% in the test with Helicoverpa armigera [21] (record 2); 25.9% in the test on Helicoverpa armigera [19]. The result with Helicoverpa armigera [10] and in the test with Helicoverpa armigera [11] was inactive. Also, in the test with Helicoverpa armigera [1], the “growth inhibition (GI)” value was determined as 60%. For the same compound, the EC50 was 55.7 ppm in the test on Helicoverpa armigera [2] and 3.2 ppm with Helicoverpa armigera [3]. For the same compound, the 95% effect concentration (EC95) in the test with Helicoverpa armigera [3] amounted to 30.6 mg/L (≈ 41 µM). Besides, in the test with Helicoverpa armigera [17], the result was Active. Also, in the test with Helicoverpa armigera [4], the inhibition at 100 ppm turned out to be 69.1%.

One may read the EC95 as the concentration at which the effect reaches the 95% level. The inhibition is the change of the read-out against control, counted positive when it falls.
